# Out of some 140,000 compounds screened, about 710 (0.51%) were called active. The list comes from a sample in which actives are over-represented; it also holds similar structures and randomly drawn compounds. Values without a mark were called inactive.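 The calls were made as follows: active = inhibition above a set limit, 3 SD over the mean compound inhibition (cut at about 44% in these data); inactive = the rest.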
# Assay: growth inhibitors of yeast BB579 in restrictive medium, primary screen, yeast lifespan-shortening project, S. cerevisiae (AID 804)
# Conditions: OD615, 48 h, at 10 µM, stronger effect = higher value
# Summary of the method: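 System: Saccharomyces cerevisiae DeaD strain BB579, replicative lifespan model yeast. Buffer or medium: restrictive glucose-based CSMM-D medium. Doses: one dose, 10 µM compound with 0.25% DMSO. Timing: 4 h preincubation and 48 h exposure at 30 °C. Detection: turbidity as optical density at 615 nm. Benchmarks: amphotericin B 10 µg/mL, positive.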
row,SMILES,inhibition
1,CCc1ccc(NC(=O)CC2C(=O)NCCN2C(=S)Nc2ccccc2)cc1 (stereo not given),-24.6%
2,COC(=O)Cn1c2ccc(C)cc2c2nc(C)sc21,43.6% (active)
3,COc1cc(NC(=O)c2ccccc2NS(=O)(=O)c2ccc(Cl)s2)cc(OC)c1,-5.4%
4,Cc1ccc(C(=O)Nc2sc(Cc3ccc4c(c3)OCO4)c(C)c2C(N)=O)cc1,-10.9%
5,CCNC(=O)NC(=O)C(C)OC(=O)C1CCN(S(=O)(=O)c2ccccc2F)CC1 (stereo not given),6.21%
6,CC(C)c1nc2ccc(C(=O)O)cc2[nH]1,-7.86%
7,CCc1cc(C(N)=O)c(NC(=O)c2ccc(OC)cc2)s1,13.8%
8,CCOC(=O)c1sc(NC(=O)COc2ncnc3ccccc23)c(C(=O)OCC)c1C,-43.9%
9,O=C(/C=C\c1ccc2c(c1)OCO2)NC1(C(=O)Nc2ccc3c(c2)OCCO3)CCCCC1,9.33%
10,O=C(COC(=O)/C=C/c1cccc(Cl)c1)NCCc1ccccc1,-16.6%
11,NC1=C([N+](=O)[O-])C(c2ccccc2)C2=C(CCCC2=O)O1 (stereo not given),-44.3%
12,N#C/C(=C\c1ccccc1C(F)(F)F)C(=O)Nc1ccccc1F,4.84%
13,CCC(=O)/C=C1\Sc2ccccc2N1CC,-18.9%
14,Cc1nc2sc(C(=O)c3ccccc3)c(N)c2c2c1CCCC2,8.75%
15,CC(OC(=O)CNS(=O)(=O)/C=C/c1ccccc1)C(=O)Nc1ccc(S(=O)(=O)N2CCCC2)cc1 (stereo not given),-25.4%
16,O=C1c2ccccc2NC(c2ccc(-c3cccc(Cl)c3)o2)N1O (stereo not given),64.1% (active)
17,Cc1c(Cl)cnc(NC(=O)COC(=O)c2ccc(S(=O)(=O)NCc3ccco3)cc2)c1Cl,-12.2%
18,COc1cccc(/C=N/Nc2ncc(C(F)(F)F)cc2Cl)c1O,64.1% (active)
19,S=C1SCN(CCN2CCOCC2)CN1Cc1ccccc1,39.7%
20,CCc1cccc(CC)c1NC(=S)NCc1ccc2[nH]c(C)cc2c1,54.3% (active)
21,Cc1cc(C(=O)OC(C)C(=O)Nc2cccc(S(=O)(=O)N3CCOCC3)c2)c(C)o1 (stereo not given),-42.7%
22,Cc1cc(C)cc(OCC(=O)Nc2nc3ccc([N+](=O)[O-])cc3s2)c1,-41.2%
23,COc1cc(/C=C(/NC(=O)c2ccc(Cl)cc2Cl)C(=O)O)cc(OC)c1OC,-17.4%
24,CCOc1ccc(/C=N/NC(=O)C(C)Sc2ccccn2)cc1OCC (stereo not given),-33.6%
25,COCC(=O)Nc1cc(C(=O)OC)cc(C(=O)OC)c1,6.64%

row,SMILES,inhibition
1,Cc1ccc(OCCOCCOc2ccc(Br)cc2/C=N\NC(=O)c2ccncc2)cc1,-32.5%
2,Cc1ccc(N2C(=O)C(NC(=O)c3c(F)cccc3F)(C(F)(F)F)C3=C2CC(C)(C)CC3=O)cc1 (stereo not given),-1.52%
3,COc1ccc(NC(=S)NCc2cccs2)c(OC)c1,-22.6%
4,CC(Sc1cccc[n+]1[O-])C(=O)Nc1cccc(S(=O)(=O)N2CCOCC2)c1 (stereo not given),95.2% (active)
5,COc1ccccc1CNC(=O)CN1CCC(n2cnc3cc(F)ccc32)CC1,-21.9%
6,NC(=O)C[C@@H]1NC(=O)CNC(=O)c2cc([N+](=O)[O-])cc(I)c2NCCC(C(N)=O)NC1=O (stereo not given in full),1.08%
7,Cc1cc2oc(=O)cc(CN3CCN(S(=O)(=O)c4cccs4)CC3)c2cc1C(C)C,-20.6%
8,Cc1cccc(NC(=O)Cn2c(=O)n(Cc3ccccc3)c(=O)c3c(C)c(C)sc32)c1,-27.1%
9,O=C(CSc1ncn[nH]1)Nc1nsc(-c2ccccc2)n1,4.99%
10,CCc1c(C)sc(NC(=O)/C=C/c2ccc3c(c2)OCO3)c1C(=O)OC,-27.2%
11,Cc1ccc(NC(=O)c2cccs2)cc1S(=O)(=O)N(C)C,-35.7%
12,CCCCn1c(=S)[nH]c2ccccc2c1=O,6.35%
13,Cc1scc(C(=O)NNC(=S)NCc2ccccc2)c1C,-2.5%
14,O=c1[nH]n(-c2cccc(Cl)c2)c2ncccc12,-63.7%
15,O=C(Cc1coc2ccc3ccccc3c12)NCc1cccs1,-8.63%
16,N/C(=N\OC(=O)CC1CCCCC1)c1ccccc1,-2.81%
17,O=C(Nc1ccc([N+](=O)[O-])cc1)C1(c2ccccc2)CCOCC1,-16.4%
18,COc1ccc(C(=O)NC(=S)NNC(=O)CCc2ccccc2)cc1,-10.9%
19,COc1ccc(Br)cc1/C=N/n1c(C)nnc1C,-33.3%
20,Cc1nc(Cl)c2oc3ccccc3c2n1,59.5% (active)
21,COc1ccc(/C=C/C(=O)c2cc(Br)ccc(=O)c2O)cc1,96% (active)
22,Cc1ccc(SCCC(=O)NC(C(C)C)C(C)C)cc1,-7.21%
23,O=C(CC(O)(C(F)(F)F)C(F)(F)F)Nc1ccc(Cl)c(Cl)c1,80.1% (active)
24,O=C(Cc1ccc(Cl)c(Cl)c1)Nc1ccc(SC(F)F)cc1,-39.5%
25,CCSc1nc(C)nc2c1oc1ccccc12,-45.9%

# — PubChem BioAssay AID804 (SRMLSC, 2007)
